Data published in ChEMBL document CHEMBL1151458, “Comparative analysis of the bactericidal activities of amphibian peptide analogues against multidrug-resistant nosocomial bacterial strains” (2008).
The source made the active and inactive calls. The calls are words filed in the database; no cut-off is given here.

Columns and labels:
[1] = test system: Staphylococcus aureus; assay: Bactericidal activity against Staphylococcus aureus isolate 2 with AMC-AMP-CIP-ERY-GEN-LVX-OXA-RIF-TET resistance phenotype assessed as concentration required for >= 3 log10 CFU/ml reduction in viable bacteria in sodium phosphate buffer at pH 7.4 after 1.5 hrs by liquid microdilution assay; format: functional
Procedure, shortened: (§1)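 Clinical multidrug-resistant isolates grown to mid-log in tryptone soy broth and stored frozen. Exponential cells resuspended in 10 mM sodium phosphate buffer, pH 7.4, at 1 × 10^7 CFU/ml; 10 μl incubated with graded peptide concentrations in 100 μl at 37°C for 1.5 h. Plated on tryptone soy agar, CFU read after 24 h at 37°C. Peptide stocks in 20% ethanol.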

[2] = test system: Pseudomonas aeruginosa; assay: Bactericidal activity against Pseudomonas aeruginosa isolate 1 with AMP-CFZ-CIP-CTX-CXM-GEN-LVX-SXT-TET resistance phenotype assessed as concentration required for >= 3 log10 CFU/ml reduction in viable bacteria in 20% heat-inactivated human serum after 1.5 hrs by liquid microdilution assay; format: functional
Procedure, shortened: (§2)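 The buffer microdilution kill assay (1 × 10^7 CFU/ml mid-log cells, 10 μl in 100 μl, 37°C, 1.5 h, CFU on tryptone soy agar after 24 h) with serum added to 20% or 40% final. Serum was pooled from five healthy donors, clotted at room temperature, spun at 300 × g and heat-inactivated at 56°C for 30 min.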

[3] = test system: Pseudomonas aeruginosa; assay: Antimicrobial activity against Pseudomonas aeruginosa isolate 1 with AMP-CFZ-CIP-CTX-CXM-GEN-LVX-SXT-TET resistance phenotype at twofold bactericidal concentration after 10 to 30 mins by time kill assay; format: functional, organism-based
Procedure, shortened: (§3)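 Time-kill in 10 mM sodium phosphate buffer, pH 7.4: 1 × 10^7 CFU/ml mid-log clinical isolate (10 μl) exposed at 37°C to peptide at the 1.5-h bactericidal concentration or twofold that, in 100 μl. Samples taken from 2 min onward, plated on tryptone soy agar, CFU counted after 24 h at 37°C. Killing taken as ≥3 log10 CFU/ml drop.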

[4] = test system: Enterococcus faecium; assay: Antimicrobial activity against Enterococcus faecium isolate 3 with AMP-CIP-CTX-ERY-GEN-LVX-SXT-TEC-VAN resistance phenotype assessed as time to kill at twofold the bactericidal concentration; format: functional, organism-based; procedure, shortened: as §3
[5] = test system: Staphylococcus aureus; assay: Bactericidal activity against Staphylococcus aureus isolate 3 with AMC-AMP-CIP-ERY-GEN-LVX-OXA resistance phenotype assessed as concentration required for >= 3 log10 CFU/ml reduction in viable bacteria in sodium phosphate buffer at pH 7.4 after 1.5 hrs by liquid microdilution assay; format: functional; procedure, shortened: as §1
[6] = test system: Pseudomonas aeruginosa; assay: Bactericidal activity against Pseudomonas aeruginosa isolate 3 with AMP-CFZ-CTX-CIP-GEN-IPM-LVX-SXT-TET-TOB resistance phenotype assessed as concentration required for >= 3 log10 CFU/ml reduction in viable bacteria in sodium phosphate buffer at pH 7.4 after 1.5 hrs by liquid microdilution assay; format: functional; procedure, shortened: as §1
[7] = test system: Enterococcus faecium; assay: Bactericidal activity against Enterococcus faecium isolate 6 with AMP-AMC-CLI-CRO-CTX-CIP-ERY-GEN-KAN-LVX-SXT-VAN resistance phenotype assessed as concentration required for >= 3 log10 CFU/ml reduction in viable bacteria in sodium phosphate buffer at pH 7.4 after 1.5 hrs by liquid microdilution assay; format: functional; procedure, shortened: as §1
[8] = test system: Enterococcus faecium; assay: Bactericidal activity against Enterococcus faecium isolate 3 with AMP-CIP-CTX-ERY-GEN-LVX-SXT-TEC-VAN resistance phenotype assessed as concentration required for >= 3 log10 CFU/ml reduction in viable bacteria in sodium phosphate buffer at pH 7.4 after 1.5 hrs by liquid microdilution assay; format: functional; procedure, shortened: as §1
[9] = test system: Pseudomonas aeruginosa; assay: Bactericidal activity against Pseudomonas aeruginosa isolate 2 with AMP-CFZ-CIP-CTX-CXM-GEN-LVX-IPM-MEM-SXT-TET resistance phenotype assessed as concentration required for >= 3 log10 CFU/ml reduction in viable bacteria in sodium phosphate buffer at pH 7.4 after 1.5 hrs by liquid microdilution assay; format: functional; procedure, shortened: as §1
[10] = test system: Stenotrophomonas maltophilia; assay: Antimicrobial activity against Stenotrophomonas maltophilia isolate 2 with AMK-CIP-CTX-IPM-MEM-SAM-TZP resistance phenotype assessed as assessed as time to kill at twofold bactericidal concentration; format: functional; procedure, shortened: as §3
[11] = test system: Stenotrophomonas maltophilia; assay: Bactericidal activity against Stenotrophomonas maltophilia isolate 2 with AMK-CIP-CTX-IPM-MEM-SAM-TZP resistance phenotype assessed as concentration required for >= 3 log10 CFU/ml reduction in viable bacteria in 20% heat-inactivated human serum after 1.5 hrs by liquid microdilution assay; format: functional; procedure, shortened: as §2
[12] = test system: Enterococcus faecium; assay: Bactericidal activity against Enterococcus faecium isolate 3 with AMP-CIP-CTX-ERY-GEN-LVX-SXT-TEC-VAN resistance phenotype assessed as concentration required for >= 3 log10 CFU/ml reduction in viable bacteria in 20% heat-inactivated human serum after 1.5 hrs by liquid microdilution assay; format: functional; procedure, shortened: as §2
[13] = test system: Staphylococcus aureus; assay: Antimicrobial activity against Staphylococcus aureus isolate 1 with AMC-AMP-CIP-ERY-GEN-OXA-RIF resistance phenotype at twofold the bactericidal concentration within 30 mins; format: functional, organism-based; procedure, shortened: as §3
[14] = test system: Staphylococcus aureus; assay: Bactericidal activity against Staphylococcus aureus isolate 1 with AMC-AMP-CIP-ERY-GEN-OXA-RIF resistance phenotype assessed as concentration required for >= 3 log10 CFU/ml reduction in viable bacteria in 20% heat-inactivated human serum after 1.5 hrs by liquid microdilution assay; format: functional; procedure, shortened: as §2
[15] = test system: Acinetobacter baumannii; assay: Bactericidal activity against Acinetobacter baumannii isolate 1 with AMP-AMC-CFZ-CIP-IPM-LVX-PIP-SXT-TET resistance phenotype assessed as concentration required for >= 3 log10 CFU/ml reduction in viable bacteria in sodium phosphate buffer at pH 7.4 after 1.5 hrs by liquid microdilution assay; format: functional; procedure, shortened: as §1
[16] = test system: Acinetobacter baumannii; assay: Antimicrobial activity against Acinetobacter baumannii isolate 3 with AMP-AMC-CFZ-CIP-IPM-SXT-TET-TOB resistance phenotype assessed as time to kill at bactericidal concentration; format: functional; procedure, shortened: as §3
[17] = test system: Acinetobacter baumannii; assay: Bactericidal activity against Acinetobacter baumannii isolate 3 with AMP-AMC-CFZ-CIP-IPM-SXT-TET-TOB resistance phenotype assessed as concentration required for >= 3 log10 CFU/ml reduction in viable bacteria in sodium phosphate buffer at pH 7.4 after 1.5 hrs by liquid microdilution assay; format: functional; procedure, shortened: as §1
[18] = test system: Enterococcus faecium; assay: Antimicrobial activity against Enterococcus faecium isolate 3 with AMP-CIP-CTX-ERY-GEN-LVX-SXT-TEC-VAN resistance phenotype assessed as time to kill at bactericidal concentration; format: functional; procedure, shortened: as §3
[19] = test system: Stenotrophomonas maltophilia; assay: Bactericidal activity against Stenotrophomonas maltophilia isolate 2 with AMK-CIP-CTX-IPM-MEM-SAM-TZP resistance phenotype assessed as concentration required for >= 3 log10 CFU/ml reduction in viable bacteria in sodium phosphate buffer at pH 7.4 after 1.5 hrs by liquid microdilution assay; format: functional; procedure, shortened: as §1
[20] = test system: Enterococcus faecium; assay: Bactericidal activity against Enterococcus faecium isolate 5 with AMP-AMC-CIP-CLI-ERY-GEN-KAN-LVX-SXT-TEC-VAN resistance phenotype assessed as concentration required for >= 3 log10 CFU/ml reduction in viable bacteria in sodium phosphate buffer at pH 7.4 after 1.5 hrs by liquid microdilution assay; format: functional; procedure, shortened: as §1
[21] = test system: Pseudomonas aeruginosa; assay: Antimicrobial activity against Pseudomonas aeruginosa isolate 1 with AMP-CFZ-CIP-CTX-CXM-GEN-LVX-SXT-TET resistance phenotype at bactericidal concentration after 30 mins by time kill assay; format: functional, organism-based; procedure, shortened: as §3
[22] = test system: Acinetobacter baumannii; assay: Bactericidal activity against Acinetobacter baumannii isolate 2 with AMP-CFZ-CIP-LVX-PIP-SXT resistance phenotype assessed as concentration required for >= 3 log10 CFU/ml reduction in viable bacteria in sodium phosphate buffer at pH 7.4 after 1.5 hrs by liquid microdilution assay; format: functional; procedure, shortened: as §1
[23] = test system: Acinetobacter baumannii; assay: Bactericidal activity against Acinetobacter baumannii isolate 3 with AMP-AMC-CFZ-CIP-IPM-SXT-TET-TOB resistance phenotype assessed as concentration required for >= 3 log10 CFU/ml reduction in viable bacteria in 20% heat-inactivated human serum after 1.5 hrs by liquid microdilution assay; format: functional; procedure, shortened: as §2
[24] = test system: Stenotrophomonas maltophilia; assay: Bactericidal activity against Stenotrophomonas maltophilia isolate 4 with AMK-CAZ-CIP-FEP-IPM-SAM-TZP resistance phenotype assessed as concentration required for >= 3 log10 CFU/ml reduction in viable bacteria in sodium phosphate buffer at pH 7.4 after 1.5 hrs by liquid microdilution assay; format: functional; procedure, shortened: as §1
[25] = test system: Staphylococcus aureus; assay: Bactericidal activity against Staphylococcus aureus isolate 1 with AMC-AMP-CIP-ERY-GEN-OXA-RIF resistance phenotype assessed as concentration required for >= 3 log10 CFU/ml reduction in viable bacteria in sodium phosphate buffer at pH 7.4 after 1.5 hrs by liquid microdilution assay; format: functional; procedure, shortened: as §1
[26] = test system: Stenotrophomonas maltophilia; assay: Bactericidal activity against Stenotrophomonas maltophilia isolate 1 with AMK-CIP-CTX-IPM-MEM-SAM-TZP resistance phenotype assessed as concentration required for >= 3 log10 CFU/ml reduction in viable bacteria in sodium phosphate buffer at pH 7.4 after 1.5 hrs by liquid microdilution assay; format: functional; procedure, shortened: as §1
[27] = test system: Pseudomonas aeruginosa; assay: Bactericidal activity against Pseudomonas aeruginosa isolate 1 with AMP-CFZ-CIP-CTX-CXM-GEN-LVX-SXT-TET resistance phenotype assessed as concentration required for >= 3 log10 CFU/ml reduction in viable bacteria in sodium phosphate buffer at pH 7.4 after 1.5 hrs by liquid microdilution assay; format: functional; procedure, shortened: as §1

Row | Substance | Activity [1] | Activity [2] | Activity [3] | Activity [4] | Activity [5] | Activity [6] | Activity [7] | Activity [8] | Activity [9] | Time [10] | Activity [11] | Activity [12] | Activity [13] | Activity [14] | Activity [15] | Time [16] | Activity [17] | Time [18] | Activity [19] | Activity [20] | other results
1 | H-FFPVIGRILNGIL-NH2 [TEMPORIN G] | 12 µM | >194 µM | Active | inactive | 12 µM | 48 µM | 6 µM | 6 µM | 48 µM | 2 min | >192 µM | 48 µM | Active | 96 µM | 12 µM | >=30 min | 6 µM | 5 min | 3 µM | 6 µM | Activity [21]: inactive; Activity [22]: 6 µM; Activity [23]: >193 µM; Activity [24]: >96 µM; Activity [25]: 24 µM; Activity [26]: 12 µM; Activity [27]: 48 µM
2 | H-FLPLIGRVLSGIL-NH2 [TEMPORIN A] | 12 µM | >194 µM | Active | inactive | 12 µM | 96 µM | 12 µM | 12 µM | 48 µM | 2 min | >192 µM | 48 µM | inactive | 48 µM | 24 µM | >=30 min | 12 µM | 5 min | 12 µM | 12 µM | Activity [21]: inactive; Activity [22]: 12 µM; Activity [23]: >193 µM; Activity [24]: 96 µM; Activity [25]: 12 µM; Activity [26]: 48 µM; Activity [27]: 48 µM
3 | H-IIGPVLGLVGSALGGLLKKI-NH2 [BOMBININ H2] | 16 µM | 128 µM | Active | inactive | 8 µM | 8 µM | 4 µM | 4 µM | 16 µM | 2 min | 128 µM | 64 µM | inactive | 64 µM | 8 µM | 2 min | 8 µM | 5 min | 4 µM | 8 µM | Activity [21]: inactive; Activity [22]: 4 µM; Activity [23]: 128 µM; Activity [24]: 16 µM; Activity [25]: 16 µM; Activity [26]: 4 µM; Activity [27]: 16 µM
4 | H-LLPIVGNLLKSLL-NH2 | 48 µM | 192 µM | Active | inactive | 12 µM | 48 µM | 12 µM | 12 µM | 48 µM | 2 min | 192 µM | 48 µM | Active | 96 µM | 24 µM | >=30 min | 6 µM | 5 min | 3 µM | 12 µM | Activity [21]: inactive; Activity [22]: 6 µM; Activity [23]: 192 µM; Activity [24]: 48 µM; Activity [25]: 48 µM; Activity [26]: 24 µM; Activity [27]: 48 µM
